Measurements reported in paper PMC7918756 (The Journal of Experimental Medicine, 2021).

Key:
guinea pigs [1] = test: OVA challenge model of asthma in guinea pigs; assay type: in vivo, guinea pig; settings: single oral administration of 70 mg/kg
In short: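 Hartley guinea pigs were immunised i.p. on days 0 and 7 with 100 mg OVA plus 80 mg alum in PBS. On day 28 they were challenged with nebulised 0.1% OVA in PBS for 30 min. Vehicle or test compound was given by gavage 3 h before challenge. Animals were euthanised 24 h later, with aortic blood taken for PK.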

HASMCs = test: calcium imaging, AITC-induced calcium flux in primary cells; assay type: cell-based, human; settings: HASMCs treated with TRPA1 agonist AITC
In short: (§1)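 Cells were imaged 15–24 h after plating, with fluorescence sampled at 0.5 Hz. TRPA1 activity was evoked by perfusing saline containing 50 µM AITC.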

healthy volunteers [2] = test: Phase 1 SAD study, safety and tolerability; assay type: in vivo, human; settings: single oral dose 25-600 mg
In short: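 Healthy volunteers received a single oral dose, fasted, randomised 6 active:2 placebo per cohort at 25, 75, 200 or 600 mg. Safety and tolerability was the primary outcome. Escalation targeted about two- to threefold exposure increases, decided after review of safety and PK data up to 72 h post-dose.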

mouse TRPA1 = mouse TRPA1 (Mus musculus, UniProt Q8BLA8); test: CHO cell line FLIPR Ca2+ assay, CA-evoked; assay type: cell-based
Sequence of mouse TRPA1 (Q8BLA8 whole entry): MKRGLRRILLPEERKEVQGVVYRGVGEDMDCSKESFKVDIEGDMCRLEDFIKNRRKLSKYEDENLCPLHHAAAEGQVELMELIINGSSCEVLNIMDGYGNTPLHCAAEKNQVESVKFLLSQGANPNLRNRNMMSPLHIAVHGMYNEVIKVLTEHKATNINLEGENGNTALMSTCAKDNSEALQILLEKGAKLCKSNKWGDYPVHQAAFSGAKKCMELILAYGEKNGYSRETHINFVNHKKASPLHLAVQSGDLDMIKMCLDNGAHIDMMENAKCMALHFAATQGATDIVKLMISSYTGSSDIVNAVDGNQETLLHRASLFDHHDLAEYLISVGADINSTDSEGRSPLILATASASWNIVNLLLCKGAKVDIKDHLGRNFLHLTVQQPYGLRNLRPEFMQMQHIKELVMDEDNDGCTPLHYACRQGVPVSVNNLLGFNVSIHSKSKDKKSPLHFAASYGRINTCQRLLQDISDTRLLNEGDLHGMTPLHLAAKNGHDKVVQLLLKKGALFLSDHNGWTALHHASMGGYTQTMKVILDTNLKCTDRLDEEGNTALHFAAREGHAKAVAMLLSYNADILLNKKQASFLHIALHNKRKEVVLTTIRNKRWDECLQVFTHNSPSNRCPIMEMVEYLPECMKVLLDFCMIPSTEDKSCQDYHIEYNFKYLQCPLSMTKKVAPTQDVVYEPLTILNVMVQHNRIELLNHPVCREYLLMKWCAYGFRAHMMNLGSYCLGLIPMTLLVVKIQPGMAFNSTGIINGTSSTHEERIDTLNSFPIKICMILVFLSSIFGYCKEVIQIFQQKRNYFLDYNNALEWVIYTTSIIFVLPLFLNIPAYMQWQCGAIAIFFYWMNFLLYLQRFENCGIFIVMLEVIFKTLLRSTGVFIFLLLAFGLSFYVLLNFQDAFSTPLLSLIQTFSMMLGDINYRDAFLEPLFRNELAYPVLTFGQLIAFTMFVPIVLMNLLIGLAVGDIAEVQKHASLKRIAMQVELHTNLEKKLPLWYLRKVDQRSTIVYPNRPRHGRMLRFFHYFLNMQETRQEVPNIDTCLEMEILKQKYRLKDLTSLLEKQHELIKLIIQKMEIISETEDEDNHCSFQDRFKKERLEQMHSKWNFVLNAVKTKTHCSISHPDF
In short: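 Mouse TRPA1-expressing CHO cells, fluorescent Ca2+ dye loaded, were exposed 10 min to a test compound concentration series and then challenged with cinnamaldehyde. Peak fluorescence responses were used to derive concentration-dependent inhibition.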

[3] = Phase 1 SAD study, plasma PK; assay type: in vivo, human; settings: healthy volunteers, dose increased from 75 mg to 600 mg
In short: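 Healthy volunteers in single-ascending-dose cohorts, randomised 6 test compound : 2 placebo, dosed fasted at 25, 75, 200 or 600 mg. Blood sampled before dose and at multiple time points after dose. Plasma concentrations measured by validated analytical methods.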

healthy volunteers [4] = test: Phase 1 SAD study, AITC skin challenge; assay type: in vivo, human
In short: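 Randomised, double-blind, single ascending oral dose study in fasted healthy volunteers: six active and two placebo per cohort, at 25, 75, 200 or 600 mg (tablets). AITC skin challenge was at 3 h (25 mg), 8 h (75 mg) or 6 h (200/600 mg) post-dose. DBF was recorded by LSCI from 2 min before to 21 min after AITC. Pain and itch were rated 0–10 at 2–20 min. DBF AUC0–10 min and maximal scores were compared with pooled placebo (Dunnett's); plasma concentrations were measured by validated bioanalysis.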

human TRPV1 = human TRPV1 (Homo sapiens, UniProt Q8NER1); test: Ca2+ responses evoked by 30 nM capsaicin; assay type: cell-based
Sequence of human TRPV1 (Q8NER1 whole entry): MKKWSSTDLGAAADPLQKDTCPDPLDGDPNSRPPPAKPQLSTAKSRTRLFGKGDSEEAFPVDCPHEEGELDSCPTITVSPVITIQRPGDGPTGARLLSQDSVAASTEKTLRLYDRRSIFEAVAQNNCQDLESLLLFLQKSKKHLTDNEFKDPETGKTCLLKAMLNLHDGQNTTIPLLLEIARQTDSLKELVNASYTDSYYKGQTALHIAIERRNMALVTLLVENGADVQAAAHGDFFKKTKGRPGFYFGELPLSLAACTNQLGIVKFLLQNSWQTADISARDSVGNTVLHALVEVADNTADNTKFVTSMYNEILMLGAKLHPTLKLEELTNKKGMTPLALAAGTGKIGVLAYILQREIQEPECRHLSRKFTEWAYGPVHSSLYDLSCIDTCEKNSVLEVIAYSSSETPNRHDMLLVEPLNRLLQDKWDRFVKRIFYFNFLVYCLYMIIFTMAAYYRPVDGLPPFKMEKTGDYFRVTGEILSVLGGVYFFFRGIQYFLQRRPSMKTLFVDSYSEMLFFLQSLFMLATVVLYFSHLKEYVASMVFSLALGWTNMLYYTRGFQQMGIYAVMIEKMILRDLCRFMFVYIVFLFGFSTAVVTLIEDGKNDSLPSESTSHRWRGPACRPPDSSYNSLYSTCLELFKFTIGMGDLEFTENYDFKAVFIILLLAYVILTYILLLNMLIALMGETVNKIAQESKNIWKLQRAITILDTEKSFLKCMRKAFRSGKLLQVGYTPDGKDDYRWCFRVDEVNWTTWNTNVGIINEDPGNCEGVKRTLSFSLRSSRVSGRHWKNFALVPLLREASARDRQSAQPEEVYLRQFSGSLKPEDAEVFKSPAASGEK

rats [5] = test: AITC-induced vascular leakage; assay type: in vivo, rat; settings: rats, 1, 3 and 10 mg/kg, 3 h before topical AITC
In short: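 Rats dosed 3 h beforehand were given 2% Evans blue i.v. (saline, 2.5 ml/kg) under isoflurane. Then 25 µl 20% AITC went on one ear and mineral oil on the other. Ear thickness was measured. At 20 min after AITC, dye was extracted in formamide (24 h, 65°C) and read at 620 nm.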

MDCK permeability = assay type: in vitro ADME, canine; settings: dog
In short: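 MDCK cells were seeded at 2.5 × 10^5 cells/ml and grown 4 d at 37°C, 5% CO2. Medium was DMEM/Earle's balanced salt solution with 10% FBS, renewed on day 2 and the day before the assay.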

rats [6] = test: OVA challenge model of asthma in rats; assay type: in vivo, rat; settings: oral
In short: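 Sensitised Brown Norway rats were challenged from day 28 with aerosolised 2% OVA in PBS, 30 min daily for 4 consecutive days. Vehicle or test compound was gavaged 3 h before each challenge; dexamethasone 5 mg/kg orally was the positive control. BALF was collected 24 h after the final treatment, eight rats per group.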

[7] = test system: HASMCs (human primary bronchial smooth muscle cells); test: impedance-based HASMC contraction assay; assay type: cell-based
rats [8] = test: AITC-induced dermal blood flow; assay type: in vivo, rat; settings: oral 3 or 10 mg/kg, 3 h before AITC skin challenge
In short: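 Rats dosed orally 3 h before imaging with 0, 3.0 or 10.0 mg/kg test compound in 85% MCT / 15% DMSO. Topical AITC skin challenge. Dermal blood flow recorded by laser speckle contrast imaging. Traces normalised to fold-change by subtracting and dividing by the mean baseline DBF before AITC. DBF rise-time and maximal level assessed.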

dog TRPA1 = dog TRPA1 (Canis lupus familiaris, UniProt A0A8I3Q1Q7); test: CHO cell line FLIPR Ca2+ assay, CA-evoked; assay type: cell-based
Sequence of dog TRPA1 (A0A8I3Q1Q7 1-1118): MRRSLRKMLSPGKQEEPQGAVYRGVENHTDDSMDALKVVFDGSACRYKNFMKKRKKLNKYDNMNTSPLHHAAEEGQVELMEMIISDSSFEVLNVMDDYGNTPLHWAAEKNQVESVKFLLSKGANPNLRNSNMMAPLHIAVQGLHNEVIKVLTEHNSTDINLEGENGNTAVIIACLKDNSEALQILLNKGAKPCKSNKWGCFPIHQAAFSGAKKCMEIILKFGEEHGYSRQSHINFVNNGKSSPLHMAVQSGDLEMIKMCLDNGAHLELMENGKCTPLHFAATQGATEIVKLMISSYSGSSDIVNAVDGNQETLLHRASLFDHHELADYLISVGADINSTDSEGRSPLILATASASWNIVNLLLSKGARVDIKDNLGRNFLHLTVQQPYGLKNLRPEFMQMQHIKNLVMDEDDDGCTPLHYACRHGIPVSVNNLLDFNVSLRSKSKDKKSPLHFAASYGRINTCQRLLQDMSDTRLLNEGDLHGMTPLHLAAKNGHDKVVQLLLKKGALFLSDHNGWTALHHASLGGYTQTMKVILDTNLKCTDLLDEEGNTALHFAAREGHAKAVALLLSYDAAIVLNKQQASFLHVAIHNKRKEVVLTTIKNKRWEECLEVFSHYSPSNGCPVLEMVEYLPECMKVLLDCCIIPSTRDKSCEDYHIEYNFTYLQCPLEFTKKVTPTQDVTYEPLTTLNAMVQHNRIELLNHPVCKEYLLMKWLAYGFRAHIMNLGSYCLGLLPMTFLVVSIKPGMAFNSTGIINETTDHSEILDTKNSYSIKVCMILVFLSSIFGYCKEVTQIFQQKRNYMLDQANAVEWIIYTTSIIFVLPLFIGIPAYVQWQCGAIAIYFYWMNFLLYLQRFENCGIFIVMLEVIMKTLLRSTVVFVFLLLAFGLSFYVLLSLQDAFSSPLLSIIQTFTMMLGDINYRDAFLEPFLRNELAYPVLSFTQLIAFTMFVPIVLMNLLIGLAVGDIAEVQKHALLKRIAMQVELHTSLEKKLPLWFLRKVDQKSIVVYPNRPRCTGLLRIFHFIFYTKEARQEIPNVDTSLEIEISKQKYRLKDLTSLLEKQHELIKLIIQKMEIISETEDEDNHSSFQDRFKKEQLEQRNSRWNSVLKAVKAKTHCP

[9] = test system: cross-species hepatocytes; test: hepatocyte metabolic stability, cross-species summary; assay type: in vitro ADME
In short: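 Test compound at 1 µM was incubated with pooled cryopreserved hepatocytes from female CD-1 mouse, male Sprague-Dawley rat, male beagle dog, male cynomolgus monkey and mixed-gender human.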

HLFs = test: calcium imaging, AITC-induced calcium flux in primary cells; assay type: cell-based, human; settings: HLFs treated with TRPA1 agonist AITC
In short: as §1

guinea pig TRPA1 = guinea pig TRPA1 (Cavia porcellus, UniProt H0VJD1); test: CHO cell line FLIPR Ca2+ assay, CA-evoked; assay type: cell-based
rats [10] = test: AITC-induced nocifensive behavior in rats; assay type: in vivo, rat
In short: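 Rats pretreated with test compound at the indicated doses, then given intraplantar AITC. Nocifensive behaviour scored as flinching plus hind paw–directed licking and biting. Data reported as mean ± SEM.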

human TRPC6 = target: T1, human TRPC6 (Homo sapiens, UniProt Q9Y210); test: membrane potential assay using 75 μM carbochol; assay type: cell-based
T1 sequence (Q9Y210 1-931): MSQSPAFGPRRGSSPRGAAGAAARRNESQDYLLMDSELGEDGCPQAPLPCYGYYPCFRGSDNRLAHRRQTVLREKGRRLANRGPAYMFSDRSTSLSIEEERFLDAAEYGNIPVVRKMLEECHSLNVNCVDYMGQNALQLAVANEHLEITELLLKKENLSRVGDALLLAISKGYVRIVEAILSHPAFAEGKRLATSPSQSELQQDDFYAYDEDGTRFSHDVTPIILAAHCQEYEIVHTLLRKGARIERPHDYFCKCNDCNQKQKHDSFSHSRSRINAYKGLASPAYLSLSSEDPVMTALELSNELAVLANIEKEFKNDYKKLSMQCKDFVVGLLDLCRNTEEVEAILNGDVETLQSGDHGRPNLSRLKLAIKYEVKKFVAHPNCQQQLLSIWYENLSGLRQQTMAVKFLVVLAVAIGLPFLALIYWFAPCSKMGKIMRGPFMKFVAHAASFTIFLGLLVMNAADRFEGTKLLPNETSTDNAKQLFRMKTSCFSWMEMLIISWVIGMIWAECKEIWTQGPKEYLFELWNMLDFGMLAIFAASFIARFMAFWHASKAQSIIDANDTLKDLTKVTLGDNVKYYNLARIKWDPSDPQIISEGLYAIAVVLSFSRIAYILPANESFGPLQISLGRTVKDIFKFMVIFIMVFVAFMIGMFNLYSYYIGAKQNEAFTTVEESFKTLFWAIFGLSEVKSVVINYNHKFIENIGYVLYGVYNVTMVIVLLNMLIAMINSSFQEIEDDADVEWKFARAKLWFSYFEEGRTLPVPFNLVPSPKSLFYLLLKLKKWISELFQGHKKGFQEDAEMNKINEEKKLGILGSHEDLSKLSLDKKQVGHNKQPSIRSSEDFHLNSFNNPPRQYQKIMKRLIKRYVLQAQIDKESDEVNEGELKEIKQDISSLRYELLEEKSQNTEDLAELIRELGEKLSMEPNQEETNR

guinea pigs [11] = test: AITC-induced dermal blood flow; assay type: in vivo, guinea pig; settings: oral 5, 15 or 45 mg/kg, 3.5 h before AITC skin challenge
In short: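 Female Hartley guinea pigs, 5 wk old, were dosed orally with 0, 5, 15 or 45 mg/kg test compound in 85% MCT/15% DMSO, 3.5 h before topical AITC. Dermal blood flow was imaged by laser speckle contrast imaging. Traces were normalised to fold-change against the mean pre-AITC baseline.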

[12] = IV/PO PK, summary across preclinical species; assay type: in vivo
human TRPM8 = human TRPM8 (Homo sapiens, UniProt Q7Z2W7); test: Ca2+ responses evoked by 50 μM menthol; assay type: cell-based
Sequence of human TRPM8 (Q7Z2W7 whole entry): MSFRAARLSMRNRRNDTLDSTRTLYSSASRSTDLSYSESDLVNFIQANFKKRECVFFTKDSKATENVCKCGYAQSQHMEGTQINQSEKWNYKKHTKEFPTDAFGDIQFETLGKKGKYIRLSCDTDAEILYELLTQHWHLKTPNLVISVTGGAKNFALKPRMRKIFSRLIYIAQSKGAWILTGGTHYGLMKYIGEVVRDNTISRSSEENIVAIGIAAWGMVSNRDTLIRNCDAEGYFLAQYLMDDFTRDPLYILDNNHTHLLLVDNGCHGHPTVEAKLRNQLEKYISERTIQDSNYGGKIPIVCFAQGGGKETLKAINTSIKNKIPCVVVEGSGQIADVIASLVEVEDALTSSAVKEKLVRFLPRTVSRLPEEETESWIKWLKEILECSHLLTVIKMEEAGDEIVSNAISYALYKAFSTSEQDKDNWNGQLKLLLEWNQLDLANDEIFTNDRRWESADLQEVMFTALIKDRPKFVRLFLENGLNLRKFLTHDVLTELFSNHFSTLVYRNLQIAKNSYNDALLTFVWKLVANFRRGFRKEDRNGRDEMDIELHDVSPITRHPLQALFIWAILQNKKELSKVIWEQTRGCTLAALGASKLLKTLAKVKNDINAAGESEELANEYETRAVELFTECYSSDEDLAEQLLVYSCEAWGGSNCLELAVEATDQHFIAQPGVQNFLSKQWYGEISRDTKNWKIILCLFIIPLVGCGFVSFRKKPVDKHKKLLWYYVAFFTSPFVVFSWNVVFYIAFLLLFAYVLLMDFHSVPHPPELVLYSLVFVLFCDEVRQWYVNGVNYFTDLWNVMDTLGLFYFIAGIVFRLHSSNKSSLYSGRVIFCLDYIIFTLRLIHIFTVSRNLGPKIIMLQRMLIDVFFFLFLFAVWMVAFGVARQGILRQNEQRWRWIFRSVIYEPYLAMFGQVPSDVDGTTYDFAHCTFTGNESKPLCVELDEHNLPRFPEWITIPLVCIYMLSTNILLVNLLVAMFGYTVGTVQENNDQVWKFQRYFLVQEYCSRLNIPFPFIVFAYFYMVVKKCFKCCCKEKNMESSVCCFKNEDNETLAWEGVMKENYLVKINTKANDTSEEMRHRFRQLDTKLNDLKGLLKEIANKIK

[13] = target: cynomolgus (cyno) monkey TRPA1 (Macaca fascicularis, UniProt A0A2K5VSJ1); test: CHO cell line FLIPR Ca2+ assay, CA-evoked; assay type: cell-based

C[C@H]1[C@H](F)C[C@@H](C(=O)NCc2cc(-c3cnc(C(F)(F)F)nc3)ncc2C(F)(F)F)N1S(=O)(=O)c1ccc(F)cc1 [GDC-0334, (2S,4R,5S)-4-fluoro-1-(4-fluorophenylsulfonyl)-5-methyl-N-((5-(trifluoromethyl)-2-(2-(trifluoromethyl)pyrimidin-5-yl)pyridin-4-yl)methyl)pyrrolidine-2-carboxamide]
BALF infiltrates to the airways (guinea pigs [1]): significantly reduced BALF infiltrates | effect on AITC-induced calcium flux (HASMCs): inhibited calcium flux | TEAEs thought to be related to treatment (healthy volunteers [2]): one case of mild headache | serious TEAEs (healthy volunteers [2]): no serious treatment-emergent AEs | tolerability (healthy volunteers [2]): well tolerated with only mild or moderate adverse events | IC50 (mouse TRPA1): 2.7 nM | exposures (Cmax, AUC0–24h, AUC0–72h) vs dose [3]: Approximately dose-proportional increases | AITC-induced pain and itch (healthy volunteers [4]; healthy volunteers dosed with 600 mg): near-complete inhibition | AITC-induced pain and itch (healthy volunteers [4]; healthy volunteers, 25-600 mg vs placebo, verbal rating 0–10): dose dependently reduced | DBF response to the AITC skin challenge (healthy volunteers [4]; healthy volunteers, AITC challenge 3–8 h after oral dosing): strong PD effect | free plasma concentration with near-complete inhibition of AITC-induced DBF (healthy volunteers [4]; healthy volunteers, free plasma): > 4.92 nM | plasma concentration with near-complete inhibition of AITC-induced DBF (healthy volunteers [4]; healthy volunteers, total plasma): > 250 ng/mL | IC50 (human TRPV1): > 10000 nM | Evans blue perfusion (AITC-induced vascular leakage) (rats [5]): Dose-dependent reductions | Papp A→B at 180 min, 10 µM (MDCK permeability): 18.9 ×10⁻⁶ cm/s | substance P (SP) in BALF after OVA challenge (rats [6]): significantly blunted an increase | IC50 ([7]; Homo sapiens, HASMC, read-out: HASMC contraction IC50): 1.8 nM | AITC-induced DBF (rats [8]): Dose-dependent decreases in the DBF rise-times and maximal levels | IC50 (dog TRPA1): 102 nM | metabolite stability in cross-species hepatocytes [9]: moderate to high | effect on AITC-induced calcium flux (HLFs): inhibited calcium flux | IC50 (guinea pig TRPA1): 11.1 nM | AITC-induced nocifensive behavior (rats [10]; 3-mg/kg dose): suppression comparable to that of Trpa1^−/− rats | AITC-induced nocifensive behavior (rats [10]; pretreatment, indicated doses): reduced AITC-induced nocifensive behavior in a dose-dependent manner | IC50 (human TRPC6): > 10000 nM | AITC-induced DBF (guinea pigs [11]): dose-dependent reduction | clearances [12]: low to moderate | IC50 (human TRPM8): > 10000 nM | IC50 [13]: 3.6 nM

CCC(=N\O)/C(C)=C/c1ccc(F)cc1 [A-967079, reference compound]
times less potent than GDC-0334 ([7]; HASMC contraction assay (Fig. 2 C)): ~500 times
